HTRA1 inh: blocks human HTRA1 serine peptidase; Q92743; recombinant HTRA1, FP-rhodamine activity-based probe, fluorescence polarization; inhibition, % at 5.96 µM; 0.5% of 340,000 active; AID 504803; in the data active = inhibition above about 36%
PRMT1 FP inh: inhibitors of human PRMT1; Q99873; recombinant PRMT1, activity-based probe fluorescence polarization; inhibition, % at 2.79 µM; 1.3% of 370,000 active; AID 652257;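 active = inhibition above about 21% made by adding two undisclosed values, limit read from the data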
rCAG binder: r(CAG) repeat RNA binding. TO-PRO-1 dye displacement fluorescence. inhibition, % at 3 µM. 1.3% of 370,000 active;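 active = inhibition above the plate cutoff, the mean of all test compounds on that plate plus 3 SD, cut at about 35% in these data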;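 note: higher means more dye released from RNA so lower well fluorescence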
mABHD4 FP: inhibits mouse alpha/beta hydrolase domain 4. AID 720543. 0.54% of 370,000 active. Q8VD66. purified mABHD4, FP-Rh probe fluorescence polarization. inhibition, % at 8.92 µM;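 active = inhibition exceeding the mean over every tested compound plus 3 SD, cut at about 30% in these data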
Target sequence (Q8VD66 whole entry, looked up, the tested form may be a part): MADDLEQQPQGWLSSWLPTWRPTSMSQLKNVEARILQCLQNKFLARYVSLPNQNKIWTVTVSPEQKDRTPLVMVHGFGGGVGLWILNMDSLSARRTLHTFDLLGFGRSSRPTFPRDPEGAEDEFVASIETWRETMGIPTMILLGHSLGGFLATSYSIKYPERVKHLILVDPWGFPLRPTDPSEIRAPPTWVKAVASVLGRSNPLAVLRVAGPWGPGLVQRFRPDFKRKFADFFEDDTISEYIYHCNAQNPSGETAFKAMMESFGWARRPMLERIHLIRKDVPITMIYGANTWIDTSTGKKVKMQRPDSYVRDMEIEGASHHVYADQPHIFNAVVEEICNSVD
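Test system: mABHD4 protein; Read-out basis: % inhibition; Incubation: 45 min + 60 min at 25 °C; Repeats: single replicate; Technique: fluorescence polarization with parallel and perpendicular emission, 525/598 nm; Compound: 8.92 µM, single dose; Benchmarks: full inhibition S159A mutant plus DMSO, zero as sample-well median.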
SIAE inh: inhibitors of human sialic acid acetylesterase SIAE | Q9HAT2 | 0.69% of 370,000 active | SIAE FP-Rh probe binding, fluorescence polarization | inhibition, % at 9.66 µM;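 active = inhibition above a cutoff: mean of compounds within the control limits plus 3 SD of those, cut at about 17% in these data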
Large screens that a line does not name were inactive; ! = not active in a repeat. Rows were chosen to be rich in hits. Some 3.3% of all compounds tested hit in one or more screens of this group.

O=[N+]([O-])c1ccc(O)c(/C=N/n2c(CO)nc3ccccc32)c1	none
Nc1nc(N)c2cc(Sc3ccc4ccccc4c3)ccc2n1	SIAE inh 29 (no result: HTRA1 inh)
CCOc1ccc(NC(=O)CSc2nncc(=O)n2N)cc1	PRMT1 FP inh 34
Cc1cc(C)c(NC(=O)CSc2ccc(-c3cccnc3)nn2)c(C)c1	PRMT1 FP inh 23
Cc1ccc(S(=O)(=O)NNC(=O)c2cc3cc4ccccc4nc3s2)cc1	rCAG binder 36
N#CC12COC3(CCCCC3C1(C#N)C#N)OC2=N (stereo unspecified)	PRMT1 FP inh 35
CC1(C)S[C@@H]2[C@H](NC(=O)[C@H](N)c3ccccc3)C(=O)N2[C@H]1C(=O)O	rCAG binder 57.8!
O=C(CN(C(=O)c1ccccc1Cl)N1C(=O)C2C3C=CC(C3)C2C1=O)c1cccs1 (stereo unspecified)	none
CC(=O)Nc1ccc(NC(=O)c2nc(S(=O)(=O)Cc3cccc(C)c3)ncc2Cl)cc1	PRMT1 FP inh 32
CC(=O)N(O)c1ccc(C=Cc2ccccc2)cc1	none (no result: HTRA1 inh)
Cc1cc(N2CCN(CC(C)(C)O)C[C@H]2C)ccc1N1CCN(Cc2ccccc2)[C@H](C)C1	none (no result: HTRA1 inh)
CN(C)c1ccc(C(=O)OCc2ccccc2)cc1	none
C=CCOc1cccc(CNCc2ccncc2)c1	none
Cc1ccc2nc3sc(C(=O)N4CCN(C)CC4)cc3cc2c1	none (no result: HTRA1 inh, rCAG binder)
O=C1NN(c2ccc(F)c(Cl)c2)C(=O)/C1=C\c1cccc(OC(=O)c2cccs2)c1	PRMT1 FP inh 24.3, rCAG binder 89.8, mABHD4 FP 31.8
NC(=O)c1c(NC(=O)C2CC=CCC2C(=O)O)sc2c1CCCCC2 (stereo unspecified)	PRMT1 FP inh 23
COC(=O)[C@@]1(Cc2ccc(F)cc2)[C@H]2c3cc(C(=O)N(C)C)n(Cc4ccc(C)o4)c3C[C@H]2CN1C(=O)c1ccccc1	PRMT1 FP inh 22.0 (no result: HTRA1 inh)
O=C(SCc1c(O)c2ccccc2oc1=O)c1ccccc1	none
Fc1ccc(-c2csc(=S)[nH]2)cc1	PRMT1 FP inh 22
O=C(/C=C/c1ccco1)c1cccc([N+](=O)[O-])c1	rCAG binder 39
CS(=O)(=O)c1ccc(C(=O)NNC(=O)c2cc(-c3ccccc3)n[nH]2)cc1	PRMT1 FP inh 24
O=C(NCc1ccco1)c1cccc2c1C(=O)c1ccc(N3CCCC3)cc1S2(=O)=O	PRMT1 FP inh 37
COc1ccccc1CNC(=O)COC(=O)c1cc(C)nc2ccccc12	none
CC1(C(=O)NS(=O)(=O)c2ccc(C#N)cc2)CCN1C(=O)CC1CC1 (stereo unspecified)	none (no result: HTRA1 inh)
CN1CCCCC(NC(=O)CSc2ccccc2)C1=O (stereo unspecified)	none (no result: HTRA1 inh)
O=C(NCCO)c1nc2ccccc2s1	none
CC(C)N(C(=O)Nc1ccc2nsnc2c1)C(C)C	PRMT1 FP inh 25 (no result: HTRA1 inh)
CCN(CC)CCn1c(SCC(=O)NCCC2=CCCCC2)nc2c(sc3ccccc32)c1=O	PRMT1 FP inh 22
CS(=O)(=O)Nc1ccc(C(=O)NCCc2ccccc2)cc1	SIAE inh 19
COc1ccccc1-n1c(=S)[nH]c2c(sc(=S)n2-c2ccccc2C)c1=O	PRMT1 FP inh 87
O=C1Nc2ccc(Br)cc2C1(O)c1ccccc1 (stereo unspecified)	none
Cc1nn2cc(-c3ccccc3)nc2[nH]c1=O	SIAE inh 22
CC1OC23CCCCC2C(C#N)(C(=N)O3)C1(C#N)C#N (stereo unspecified)	none
Cc1ccc2[nH]c3c(c2c1)CCC3=O	none
Nc1nc2c(ncn2[C@@H]2O[C@H](C(=O)NCCc3c[nH]c4ccccc34)[C@@H](O)[C@H]2O)c(=O)[nH]1	none (no result: HTRA1 inh)
Cc1cc(C)cc(NC(=O)OC2CC3CC2[C@H]2CCCCN2[C@H]3Cc2ccccc2)c1 (stereo partly specified)	none (no result: HTRA1 inh)
Cc1cc(NS(=O)(=O)c2ccc(NC(=S)NC(=O)c3ccc(Cl)cc3Cl)cc2)no1	rCAG binder 65
Cc1oc2cc(O)ccc2c(=O)c1-c1nncn1-c1ccccc1	PRMT1 FP inh 52.3
CC(c1ccccc1)c1nnc(NC(=O)Nc2ccccc2F)s1 (stereo unspecified)	none
O=C1CC(NCc2ccco2)C(=O)N1CCc1ccccc1 (stereo unspecified)	none
COc1ccc(C(=O)CCN2CCc3cc(OC)c(OC)cc3C2)cc1	PRMT1 FP inh 22
COc1ccc(-c2c(Sc3ccccc3)c3cc(-c4ccc5c(c4)OCO5)ccc3n2C)cc1	none (no result: HTRA1 inh)
Cc1cc(C)nc(SCNC(=O)c2ccc(F)cc2)n1	PRMT1 FP inh 26
S=c1nc(-c2ccccc2Cl)[nH][nH]1	none
CC(C)(C)OC(=O)C[C@H]1C/C=C\C[C@H](CC(=O)NCCO)C(=O)NC[C@H](c2ccccc2)OC1=O	none
CCOc1ccc(N=Cc2ccc([N+](=O)[O-])cc2)c(O)c1	PRMT1 FP inh 22, mABHD4 FP 35
CC(=O)Nc1ccc(NC(=O)CCNC(=O)c2ccccc2Cl)cc1	none
Cc1ccc(CN2CCNC(=O)C2CC(=O)N(C)CCc2cnn(C)c2)cc1 (stereo unspecified)	none
COc1cccc(-c2cc3nc(C)c(C)c(N4CCN(Cc5ccco5)CC4)n3n2)c1	none (no result: HTRA1 inh, rCAG binder)
O=C1CCCC2=C1C(c1ccco1)Nc1ccc3ccccc3c12 (stereo unspecified)	PRMT1 FP inh 44
Cc1ccc(S(=O)(=O)N(C(=O)c2ccncc2)c2ccc(OC(=O)c3ccncc3)c3ccccc23)cc1	PRMT1 FP inh 86
CC(=O)Nc1ccc(SCC(=O)c2ccc(Br)s2)cc1	PRMT1 FP inh 62.6
COC(=O)[C@]12C[C@H](CC(=O)NCc3ccc(C)o3)C(=O)N(Cc3ccccc3)C1=C[C@H](C1CCCC1)O[C@@H]2C	PRMT1 FP inh 22 (no result: HTRA1 inh)
Fc1cccc(CSc2ccc(-c3ccco3)nn2)c1	PRMT1 FP inh 24
COc1ccc(-c2nnc(Nc3nc4c(OC)cccc4s3)o2)c(OC)c1	rCAG binder 51
CCCCc1c(-c2ccccc2OC)ncn1Cc1ccc(Br)cc1	none (no result: HTRA1 inh)
Cc1oc2cc(O)ccc2c(=O)c1-c1ccccc1	none
CCOc1cc(OCC)cc(C(=O)O)c1	none
COc1ccc(-c2ncccc2O)cc1	none
CCC(=O)c1ccc(OCC(=O)O)cc1	none
Nc1cccc(N2C(=O)c3cccc4c(N)ccc(c34)C2=O)c1	PRMT1 FP inh 113

High-throughput results: PubChem, The Scripps Research Institute Molecular Screening Center
